Assay results taken from ChEMBL document CHEMBL1122406, “Bis(bioreductive) alkylating agents: synthesis and biological activity in a nude mouse human carcinoma model” (1983).

Key:
[1] = system: EBV-positive nasopharyngeal cell line; assay: EBV-positive nasopharyngeal colony count obtained from the examination of uniform plate surface areas after a dose of 0.2 ug/mL; type: functional
Method in brief: (§1)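 Modified clonogenic assay in D98/HR1 cells from 3-4-day-old monolayer cultures. Drug diluted into warm McCoy's 5A medium; quinones first dissolved in dichloromethane, then diluted in 95% ethanol. Cells at 4.0 × 10^5/mL exposed for 1 h at 37 °C, washed twice, then plated in 0.3% agar CMRL 1066 medium over a 0.5% agar base, 6.7 × 10^4 cells/plate. Survival is expressed relative to control.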

[2] = system: EBV-positive nasopharyngeal cell line; assay: Percent colony reduction in cell growth in EBV-positive nasopharyngeal cell lines after administration of 10 ug/mL dose; type: functional, cell-based; details: human gammaherpesvirus 4
Method in brief: (§2)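 D98/HR1 cells from 3-4-day monolayer cultures, suspended at 4.0×10^5/mL and exposed to drug for 1 h at 37 °C. Quinones dissolved in dichloromethane, diluted in 95% ethanol, then in warm McCoy's 5A. Cells washed twice, plated in agar over an agar base at 6.7×10^4 cells/plate. Colony survival expressed relative to control, as percent reduction.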

[3] = system: EBV-positive nasopharyngeal cell line; assay: EBV-positive nasopharyngeal colony count obtained from the examination of uniform plate surface areas after a dose of 10 ug/mL; type: functional, cell-based; details: human gammaherpesvirus 4; method in brief: as §1
[4] = system: EBV-positive nasopharyngeal cell line; assay: Percent colony reduction in cell growth in EBV-positive nasopharyngeal cell lines after administration of 0.2 ug/mL dose; type: functional; method in brief: as §2
[5] = system: EBV-positive nasopharyngeal cell line; assay: EBV-positive nasopharyngeal colony count obtained from the examination of uniform plate surface areas after a dose of 0.1 ug/mL; type: functional, human gammaherpesvirus 4; method in brief: as §1
[6] = system: EBV-positive nasopharyngeal cell line; assay: EBV-positive nasopharyngeal colony count obtained from the examination of uniform plate surface areas after a dose of 1.34 ug/mL; type: functional, human gammaherpesvirus 4; method in brief: as §1
[7] = system: EBV-positive nasopharyngeal cell line; assay: Percent colony reduction in cell growth in EBV-positive nasopharyngeal cell lines after administration of 6.28 ug/mL dose; type: functional, human gammaherpesvirus 4; details: in the assay text read “2.68 ug/mL” for “6.28 ug/mL”; method in brief: as §2
Mus musculus [8] = assay: Base line measurement at a sample size of 3 after fourth week of 20 mg/kg dose administration; type: functional
Method in brief: (§3)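 Nude mice pretreated with 0.5 mL rabbit anti-mouse thymocyte serum s.c., inoculated s.c. 7 days later with 1×10^7 D98/HR1 cells in PBS, and given a second serum dose two weeks later. Dosing started at tumors ~2-3 mm diameter, daily for 14 days, then 2 weeks off. Dose per kg from daily individual weights; Klucel vehicle. Group mean tumor volume (mm3) adjusted by analysis of covariance for base line.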

Mus musculus [9] = assay: Base line measurement at a sample size of 5 after fourth week of 5 mg/kg dose administration; type: functional; method in brief: as §3
Mus musculus [10] = assay: Base line measurement at a sample size of 3 after second week of 20 mg/kg dose administration; type: functional; method in brief: as §3
[11] = system: EBV-positive nasopharyngeal cell line; assay: EBV-positive nasopharyngeal colony count obtained from the examination of uniform plate surface areas after a dose of 0.67 ug/mL; type: functional, human gammaherpesvirus 4; method in brief: as §1
[12] = system: EBV-positive nasopharyngeal cell line; assay: Percent colony reduction in cell growth in EBV-positive nasopharyngeal cell lines after administration of 1.34 ug/mL dose; type: functional, human gammaherpesvirus 4; method in brief: as §2
Mus musculus [13] = assay: Base line measurement at a sample size of 5 after first week of 5 mg/kg dose administration; type: functional; method in brief: as §3
[14] = system: EBV-positive nasopharyngeal cell line; assay: Percent colony reduction in cell growth in EBV-positive nasopharyngeal cell lines after administration of 0.67 ug/mL dose; type: functional, human gammaherpesvirus 4; method in brief: as §2
[15] = system: EBV-positive nasopharyngeal cell line; assay: EBV-positive nasopharyngeal colony count obtained from the examination of uniform plate surface areas after a dose of 2.68 ug/mL; type: functional, human gammaherpesvirus 4; method in brief: as §1
Mus musculus [16] = assay: Base line measurement at a sample size of 3 after first week of 20 mg/kg dose administration; type: functional; method in brief: as §3
Mus musculus [17] = assay: Base line measurement at a sample size of 5 after second week of 5 mg/kg dose administration; type: functional; method in brief: as §3
[18] = system: EBV-positive nasopharyngeal cell line; assay: Percent colony reduction in cell growth in EBV-positive nasopharyngeal cell lines after administration of 6.0 ug/mL dose; type: functional, human gammaherpesvirus 4; method in brief: as §2
[19] = system: EBV-positive nasopharyngeal cell line; assay: EBV-positive nasopharyngeal colony count obtained from the examination of uniform plate surface areas after a dose of 6.0 ug/mL; type: functional, human gammaherpesvirus 4; method in brief: as §1
[20] = system: EBV-positive nasopharyngeal cell line; assay: EBV-positive nasopharyngeal cells (D98/HR1) survived at concentration of 0.3 ug/mL of compound; type: functional, human gammaherpesvirus 4; method in brief: as §1
[21] = system: EBV-positive nasopharyngeal cell line; assay: EBV-positive nasopharyngeal cells (D98/HR1) survived at concentration of 100 ug/mL of compound; type: functional, human gammaherpesvirus 4; method in brief: as §1
[22] = system: EBV-positive nasopharyngeal cell line; assay: Percent colony reduction in cell growth in EBV-positive nasopharyngeal cell lines (D98/HR1) after administration of 100 ug/mL dose; type: functional, human gammaherpesvirus 4; method in brief: as §2
[23] = system: EBV-positive nasopharyngeal cell line; assay: Percent colony reduction in cell growth in EBV-positive nasopharyngeal cell lines (D98/HR1) after administration of 0.3 ug/mL dose; type: functional, human gammaherpesvirus 4; method in brief: as §2
Mus musculus [24] = assay: Base line measurement at a sample size of 5 after second week of 5 mg/kg dose administration in mice; type: functional; method in brief: as §3
[25] = system: EBV-positive nasopharyngeal cell line; assay: EBV-positive nasopharyngeal colony count obtained from the examination of uniform plate surface areas after a dose of 0.067 ug/mL from Experiment B; type: functional, human gammaherpesvirus 4; method in brief: as §1
[26] = system: EBV-positive nasopharyngeal cell line; assay: Percent colony reduction in cell growth in EBV-positive nasopharyngeal cell lines after administration of 0.067 ug/mL dose
[27] = system: EBV-positive nasopharyngeal cell line; assay: EBV-positive nasopharyngeal colony count obtained from the examination of uniform plate surface areas after a dose of 2.68 ug/mL from Experiment B in mice; type: functional, human gammaherpesvirus 4
[28] = system: EBV-positive nasopharyngeal cell line; assay: EBV-positive nasopharyngeal colony count obtained from the examination of uniform plate surface areas after a dose of 0.67 ug/mL from Experiment B; type: functional, human gammaherpesvirus 4; method in brief: as §1
Mus musculus [29] = assay: Base line measurement at a sample size of 4 after fourth week of 20 mg/kg dose administration in mice; type: functional; method in brief: as §3
Mus musculus [30] = assay: Base line measurement at a sample size of 4 after first week of 20 mg/kg dose administration in mice; type: functional; method in brief: as §3
Mus musculus [31] = assay: Base line measurement at a sample size of 5 after fourth week of 5 mg/kg dose administration in mice; type: functional; method in brief: as §3
[32] = system: EBV-positive nasopharyngeal cell line; assay: EBV-positive nasopharyngeal colony count obtained from the examination of uniform plate surface areas after a dose of 1.34 ug/mL from Experiment B; type: functional, human gammaherpesvirus 4; method in brief: as §1
[33] = system: EBV-positive nasopharyngeal cell line; assay: Percent colony reduction in cell growth in EBV-positive nasopharyngeal cell lines after in vitro exposure at 1.34 ug/mL
Mus musculus [34] = assay: Base line measurement at a sample size of 5 after first week of 5 mg/kg dose administration in mice; type: functional; method in brief: as §3
Mus musculus [35] = assay: Base line measurement at a sample size of 4 after second week of 20 mg/kg dose administration in mice; type: functional; method in brief: as §3
[36] = system: EBV-positive nasopharyngeal cell line; assay: EBV-positive nasopharyngeal colony count obtained from the examination of uniform plate surface areas after a dose of 0.004 ug/mL from experiment B; type: functional, human gammaherpesvirus 4; method in brief: as §1
[37] = system: EBV-positive nasopharyngeal cell line; assay: Percent colony reduction in cell growth in EBV-positive nasopharyngeal cell lines after administration of 0.4 ug/mL dose from experiment B; type: functional, human gammaherpesvirus 4; method in brief: as §2
[38] = system: EBV-positive nasopharyngeal cell line; assay: EBV-positive nasopharyngeal colony count obtained from the examination of uniform plate surface areas after a dose of 0.04 ug/mL from experiment A; type: functional, human gammaherpesvirus 4; method in brief: as §1
[39] = system: EBV-positive nasopharyngeal cell line; assay: EBV-positive nasopharyngeal colony count obtained from the examination of uniform plate surface areas after a dose of 0.4 ug/mL from experiment B; type: functional, human gammaherpesvirus 4; method in brief: as §1
[40] = system: EBV-positive nasopharyngeal cell line; assay: EBV-positive nasopharyngeal colony count obtained from the examination of uniform plate surface areas after a dose of 0.04 ug/mL from experiment B; type: functional, human gammaherpesvirus 4; method in brief: as §1
[41] = system: EBV-positive nasopharyngeal cell line; assay: Percent colony reduction in cell growth in EBV-positive nasopharyngeal cell lines after administration of 0.04 ug/mL dose from experiment A; type: functional, human gammaherpesvirus 4; method in brief: as §2
[42] = system: EBV-positive nasopharyngeal cell line; assay: Percent colony reduction in cell growth in EBV-positive nasopharyngeal cell lines after administration of 0.04 ug/mL dose from experiment B; type: functional, human gammaherpesvirus 4; method in brief: as §2
[43] = system: EBV-positive nasopharyngeal cell line; assay: Percent colony reduction in cell growth in EBV-positive nasopharyngeal cell lines after administration of 0.004 ug/mL dose from experiment B; type: functional, human gammaherpesvirus 4; method in brief: as §2
[44] = system: EBV-positive nasopharyngeal cell line; assay: Percent colony reduction in cell growth in EBV-positive nasopharyngeal cell lines (D98/HR1) after administration of 3.0 ug/mL dose; type: functional, human gammaherpesvirus 4; method in brief: as §2
[45] = system: EBV-positive nasopharyngeal cell line; assay: EBV-positive nasopharyngeal cells (D98/HR1) survived at concentration of 3.0 ug/mL of compound; type: functional, human gammaherpesvirus 4; method in brief: as §1

Compound CISPLATIN has a Survival ([1]; human gammaherpesvirus 4) of 0.4, a Reduction [2] of 97% and a Survival [3] of 0.03. For the same compound, the Reduction ([4]; human gammaherpesvirus 4) was 60%.

In the case of `O=C1c2c(O)ccc(O)c2C(=O)c2c(NCCNCCO)ccc(NCCNCCO)c21` [MITOXANTRONE], the Survival [5] is reported as 0.33.

Compound `O=C1C=C(CBr)C(=O)C(CCC2=CC(=O)C=C(CBr)C2=O)=C1` has a Survival [1] of 1, a Survival [6] of 0.77 and a Reduction [7] of 9%. It also gave a Baseline (Mus musculus [8]) of 29.69, a Baseline (Mus musculus [9]) of 137.03 and a Baseline (Mus musculus [10]) of 17.52. For the same compound, the Survival [11] was 0.81, the Reduction [12] was 23% and the Baseline (Mus musculus [13]) was 22.32. The Reduction [4] was 0%, the Reduction [14] was 19% and the Survival [15] was 0.91. The Baseline (Mus musculus [16]) was 12.54 and the Baseline (Mus musculus [17]) was 43.2.

In the case of `CC[C@]1(O)C[C@@H]2CN(CCc3c([nH]c4ccccc34)[C@@](C(=O)OC)(c3cc4c(cc3OC)N(C)[C@H]3[C@@](O)(C(=O)OC)[C@H](OC(C)=O)[C@]5(CC)C=CCN6CC[C@]43[C@@H]65)C2)C1` [VINBLASTINE], the Reduction [18] is reported as over 99% and the Survival [19] is reported as under 0.01.

Compound `CN(Cc1cnc2nc(N)nc(N)c2n1)c1ccc(C(=O)N[C@@H](CCC(=O)O)C(=O)O)cc1` [METHOTREXATE] has a Survival [20] of 0.4, a Survival [21] of under 0.01 and a Reduction [22] of over 99%. It also gave a Reduction [23] of 60%.

`CC(=O)OCC1=CC(=O)C=C(CCC2=CC(=O)C=C(COC(C)=O)C2=O)C1=O` showed a Baseline (Mus musculus [24]) of 162.76, a Survival [25] of 0.7 and a Reduction [26] of 30%. It also gave a Survival [27] of 1.35, a Survival [28] of 1.34 and a Baseline (Mus musculus [29]) of 360.23. For the same compound, the Baseline (Mus musculus [30]) was 34.53, the Baseline (Mus musculus [31]) was 358.79 and the Survival [32] was 1.19. It also gave a Reduction [33] of -19%, a Baseline (Mus musculus [34]) of 69.66 and a Baseline (Mus musculus [35]) of 94.83.

`COc1cccc2c1C(=O)c1c(O)c3c(c(O)c1C2=O)C[C@@](O)(C(=O)CO)C[C@@H]3O[C@H]1C[C@H](N)[C@H](O)[C@H](C)O1` [DOXORUBICIN] showed a Survival [36] of 0.69, a Reduction [37] of over 99% and a Survival [38] of 0.37. For the same compound, the Survival [39] was under 0.1, the Survival [40] was 0.18 and the Reduction [41] was 63%. The Reduction [42] was 82% and the Reduction [43] was 31%.

With `COc1cc([C@@H]2c3cc4c(cc3[C@@H](O[C@@H]3O[C@@H]5CO[C@@H](C)O[C@H]5[C@H](O)[C@H]3O)[C@H]3COC(=O)[C@H]23)OCO4)cc(OC)c1O` [ETOPOSIDE] the Reduction [44] was 70% and the Survival [45] was 0.3.
